The list shows a part of the results. Values without a mark were called inactive. Activity calls are given as the source filed them.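 The calls were made as follows, unless noted: active = mean inhibition across replicates above the hit cutoff set in the primary screen (cut at about 30% in these data); inactive = the rest.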
Each compound was assayed against (Lyso)-N-acylphosphatidylethanolamine lipase (Mus musculus) (UniProt Q8VD66) (assay: ABHD4 inhibitors, retest, confirmation, biochemical, fluorescence polarization, mouse (AID 720658)). Settings: purified mABHD4, FP-Rh probe fluorescence polarization; at 8.92 µM; stronger effect = higher value.
Sequence of (Lyso)-N-acylphosphatidylethanolamine lipase (Mus musculus) (Q8VD66 whole entry, looked up): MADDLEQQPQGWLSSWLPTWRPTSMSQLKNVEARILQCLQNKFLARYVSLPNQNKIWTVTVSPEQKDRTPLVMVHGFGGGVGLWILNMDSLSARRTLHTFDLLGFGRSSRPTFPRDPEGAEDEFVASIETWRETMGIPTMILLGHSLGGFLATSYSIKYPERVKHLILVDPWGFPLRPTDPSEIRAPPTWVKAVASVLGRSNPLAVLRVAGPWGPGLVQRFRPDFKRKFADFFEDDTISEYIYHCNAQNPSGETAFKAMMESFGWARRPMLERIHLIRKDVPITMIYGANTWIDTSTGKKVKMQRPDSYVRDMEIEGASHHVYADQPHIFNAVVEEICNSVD
Outline: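 System: mouse wild-type ABHD4 enzyme; also added: Rhodamine-tagged fluorophosphonate probe FP-Rh; schedule: 45 min compound pretreatment plus 60 min FP-Rh labeling, 25 °C; detection: fluorescence polarization, excitation 525 nm, emission 598 nm; control set: S159A mutant ABHD4 plus DMSO as 100%, wild-type plus DMSO 0%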
OCCNc1nc(Nc2ccc(Cl)c(Cl)c2)nc2ccccc12 was tested, and the inhibition was 40.4% (active). In the case of Cc1cccc(-n2cnc(C(=O)NNC(=S)Nc3ccccc3)c2)n1, the inhibition is reported as 57.2% (active). For CCOC(=O)C1=C(C)N=C2c3ccccc3C(=O)C2C1c1ccc(Br)cc1 (stereo not given), the inhibition was 44.8% (active). Nc1[nH]c(C(=O)c2ccc(Br)cc2)c(-c2ccc3c(c2)OCO3)c1C(=O)NCCc1c[nH]c2ccccc12 was tested, and the inhibition was 36.9% (active). COC(=O)c1oc2ccc(Br)cc2c1NC(C)=O gave an inhibition of -0.79%. In the case of CCOc1ccc2nc(Nc3nc4ccc(NC(C)=O)cc4s3)sc2c1, the inhibition is reported as 30.9% (active). For O=C(O)c1ccccc1/C=N/Nc1ccc(S(=O)(=O)Nc2ccc(Cl)cc2)cc1[N+](=O)[O-], the inhibition was 50.4% (active). For COc1cc(/C=C2/C(=O)NN(c3cccc(Cl)c3)C2=O)cc(Br)c1O, the inhibition was 38.8% (active). With CC/C(=C(/c1ccccc1)c1ccc(OCC[N+](C)(C)C)cc1)c1ccccc1 the inhibition was 36.6% (active). For COc1ccc2nc(Nc3nc4ccc(NC(C)=O)cc4s3)sc2c1, the inhibition was 39.4% (active). For c1ccc2sc(NN=C3CCCC3)nc2c1, the inhibition was -1.86%. In the case of C/C(=N\NC(=O)c1ccc(C)cc1)C1C(=O)c2ccccc2C1=O, the inhibition is reported as 35.3% (active). For CC1CCN(c2ccc(C(=O)O)cc2NS(=O)(=O)c2ccc(Br)s2)CC1, the inhibition was 47.5% (active). For CC(C)COC(=O)n1c(=O)oc2ccc(S(=O)(=O)N3CCCCC3)cc21, the inhibition was 49.4% (active). With CCOC(=O)Cn1c2c(n(-c3ccc(F)cc3)c1=O)C=C(c1ccccc1)[C@@H](C)C(C(=O)N(C)C1CCCCC1)=C2 the inhibition was 29.3%. Work on CCN1C(=O)/C(=C2/Sc3ccccc3N2CCCS(=O)(=O)O)SC1=S yielded an inhibition of 24.3%. In the case of NNc1nc2c(Cl)cccc2s1, the inhibition is reported as 24%. Compound CCOc1cc(/C=C2/N=C(c3ccc(C(C)(C)C)cc3)OC2=O)cc(Cl)c1OS(C)(=O)=O has an inhibition of 18.8%. With CCOC(=O)[C@H]1Nc2ccc(Cl)cc2[C@@H]2[C@H]1C1CC(c3ccccc31)N2C(=O)OCc1ccccc1 (stereo not given in full) the inhibition was 42% (active). COc1ccc(Br)cc1/C=N/Nc1ccc(S(=O)(=O)Nc2ccccc2C(=O)O)cc1[N+](=O)[O-] showed an inhibition of 20.7%. With O=C(O)c1ccc(N/N=C/c2cn(-c3ccccc3)nc2-c2cccs2)cc1 the inhibition was 57.4% (active). For O=[N+]([O-])c1cc(Br)c(O)c(/C=N/Nc2nc3ccccc3s2)c1, the inhibition was 69.5% (active). CCCCCCSc1ccc(-c2nc3ccc(Cl)cn3c2NCc2ccccc2)cc1 showed an inhibition of 5.45%. In the case of O=C(COC(=O)c1ccc(O)cc1O)c1ccc2c(c1)OCCO2, the inhibition is reported as 40.2% (active). Cc1cccc(N2CCN(Cc3nc(C4CC4)no3)CC2)n1 was tested, and the inhibition was -2.12%. For COc1cc(C(=O)Nn2c(O)c(C3=c4ccccc4=NC3=O)sc2=S)ccc1O, the inhibition was 77.4% (active). With NC(N)=N/N=C/c1ccc(OCc2ccc(Cl)cc2Cl)cc1 the inhibition was 46.2% (active). Compound CCC(CO)Oc1cc(NC(=O)c2cccc(F)c2)c2ncn(C(C)C)c2c1 (stereo not given) has an inhibition of 1.62%. In the case of Cc1ccc(NC(=O)Cc2nc(COC(=O)C(C)NS(=O)(=O)c3ccc(C)cc3)cs2)cc1 (stereo not given), the inhibition is reported as 7.11%.

These compounds were tested against Oxysterols receptor LXR-beta (Homo sapiens) (UniProt P55055) (assay: LXR agonists, Gal4 luciferase reporter, confirmation, counter-screen for hcDAF-12 agonist project, cell-based, luminescence, HEK293, H. contortus campaign (AID 743027;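 active = mean percent activation of the reporter above a cutoff set as the average over tested compounds plus their standard deviation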)). Settings: HEK293 Gal4-LXR tk-luc reporter, 24 h, at 6.8 µM, stronger effect = higher value, normalized: DMSO 0%, positive control 100%.
Sequence of Oxysterols receptor LXR-beta (Homo sapiens) (P55055 whole entry, looked up, the tested form may be a part): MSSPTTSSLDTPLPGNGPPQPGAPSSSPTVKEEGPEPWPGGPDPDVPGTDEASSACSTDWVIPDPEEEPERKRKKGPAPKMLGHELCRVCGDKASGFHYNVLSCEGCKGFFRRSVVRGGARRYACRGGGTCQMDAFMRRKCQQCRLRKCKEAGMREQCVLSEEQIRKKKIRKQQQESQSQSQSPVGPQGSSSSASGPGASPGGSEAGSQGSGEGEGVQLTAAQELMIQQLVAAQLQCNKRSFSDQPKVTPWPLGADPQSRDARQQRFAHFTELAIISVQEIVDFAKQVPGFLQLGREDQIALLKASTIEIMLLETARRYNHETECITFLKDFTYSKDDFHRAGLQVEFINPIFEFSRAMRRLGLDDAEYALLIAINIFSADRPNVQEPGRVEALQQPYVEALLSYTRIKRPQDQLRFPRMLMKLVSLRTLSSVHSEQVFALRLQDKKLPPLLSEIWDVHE
Outline: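 System: HEK293 cells transfected with Gal4-LXR vector plus GAL4-driven tk-luciferase reporter / Replicates: triplicate wells per compound / Detection: luciferase luminescence read with One-Glo reagent / Read-out basis: % activation / Timing: 24 h compound exposure at 37 °C, 5% CO2 / Benchmarks: DMSO low control, positive-control high control / Compound dosing: 6.8 µM single dose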
Cc1ccccc1C(=O)N[C@H](C(=O)N1CCC[C@H]1C(=O)NCc1ccccc1)C(C)C gave an activation of -0.15%. In the case of Clc1cccc(-c2nc3nc4ccccc4nc3n2Cc2ccco2)c1, the activation is reported as 0.26%. Work on Nc1ccc2[nH]c(=S)sc2c1 yielded an activation of 0.01%. For Cc1nn(CCOc2ccccc2)c(=O)n1-c1ccccc1F, the activation was 0.49%. Compound Cc1c(C(=O)Nc2ccccn2)oc2ccc(Br)cc12 has an activation of 1.8%. In the case of Cc1ccc2nc(-c3ccccc3)c(CC3CCCCC3)n2c1, the activation is reported as 0.85%. c1ccc2sc(NN=C3CCCC3)nc2c1 was tested, and the activation was 1.38%. Cc1ccc2cc(/C=N/Nc3ccc(C(=O)O)cc3)c(Cl)nc2c1 gave an activation of 0.97%. CC(C)c1ccc(C=NNc2ccc([N+](=O)[O-])cn2)cc1 gave an activation of 1.84%. OC(COc1ccc2ccccc2c1)CN1CCOCC1 (stereo not given) gave an activation of 0.33%. O=C(Cn1ccc([N+](=O)[O-])n1)NCc1cccs1 gave an activation of -0.27%. Work on NNc1nc2c(Cl)cccc2s1 yielded an activation of -0.01%. Compound O=C(Oc1ccc([N+](=O)[O-])cc1)c1ccc2ccccc2n1 has an activation of -0.2%.

These compounds were tested on Nuclear hormone receptor DAF-12 (Haemonchus contortus) (assay: H. contortus DAF-12 receptor agonists, confirmation, cell-based, luminescence, HEK293, lit1-tk-luc, triplicate (AID 743032;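 active = mean activation across triplicate tests above the threshold derived from the earlier primary screen, cut at about 5.5% in these data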;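 also: 0% = DMSO only wells and 100% = 3 µM Δ7-dafachronic acid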)). Settings: HEK293 hcDAF-12 lit1-tk-luc reporter, at 6.8 µM, stronger effect = higher value, % of Δ7-dafachronic acid response.
Work on Cc1ccccc1C(=O)N[C@H](C(=O)N1CCC[C@H]1C(=O)NCc1ccccc1)C(C)C yielded an activation of 0.18%. Clc1cccc(-c2nc3nc4ccccc4nc3n2Cc2ccco2)c1 gave an activation of 5.41%. For Nc1ccc2[nH]c(=S)sc2c1, the activation was 2.92%. Cc1nn(CCOc2ccccc2)c(=O)n1-c1ccccc1F was tested, and the activation was 5.42%. Cc1c(C(=O)Nc2ccccn2)oc2ccc(Br)cc12 was tested, and the activation was 15.4% (active). Cc1ccc2nc(-c3ccccc3)c(CC3CCCCC3)n2c1 was tested, and the activation was 9.61% (active). For c1ccc2sc(NN=C3CCCC3)nc2c1, the activation was 6.89% (active). For Cc1ccc2cc(/C=N/Nc3ccc(C(=O)O)cc3)c(Cl)nc2c1, the activation was 8.18% (active). CC(C)c1ccc(C=NNc2ccc([N+](=O)[O-])cn2)cc1 was tested, and the activation was 12% (active). For OC(COc1ccc2ccccc2c1)CN1CCOCC1 (stereo not given), the activation was 8.99% (active). With O=C(Cn1ccc([N+](=O)[O-])n1)NCc1cccs1 the activation was 1.71%. NNc1nc2c(Cl)cccc2s1 was tested, and the activation was 1.23%. With O=C(Oc1ccc([N+](=O)[O-])cc1)c1ccc2ccccc2n1 the activation was 4.02%.
